This passage reports ED50, LD50 and inhibition in vivo results from ChEMBL document CHEMBL1128569, “N-acyl-2-substituted-1,3-thiazolidines, a new class of non-narcotic antitussive agents: studies leading to the discovery of ethyl 2-[(2-methoxyphenoxy)methyl]-beta-oxothiazolidine-3-propanoate” (J Med Chem, 1995).

The subject of series [1] is Cavia porcellus. The series can be described thus: Antitussive activity by inhibition of irritant citric acid aerosol-induced coughing in guinea pig upon oral administration. The series is classed as functional. Summed up: (§1)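 Male guinea pigs (350-400 g) exposed in a box to 7.5% citric acid aerosol for 5 min, and coughs counted as the basal value. Next day, after overnight fasting, animals (6-8/dose) were gavaged with compound in water or 0.5% methyl cellulose (2 mL/kg) 1 h before re-exposure. Activity is the reduction in coughs versus the basal count. ED50 is the dose giving 50% reduction (Cochran and Snedecor).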

Series [2] is described as follows: Acute toxicity was determined in mice upon peroral administration. Type of series: organism-based. The note with it: mouse, in vivo, po. Summed up:
(§2)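 Swiss mice of both sexes, groups of six, dosed by gavage at several doses up to 1000 mg/kg. Compound dissolved in water or suspended in 0.5% carboxymethyl cellulose, 10 mL/kg. Deaths recorded over 1-7 days. LD50 obtained by logit transformation.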

Series [3] is described as follows: Lethality in mice following p.o. administration. The series is classed as ADME, organism-based. The note with it: mouse, in vivo, po. Summed up:
as §2

Series [4] relates to Cavia porcellus. Briefly: Antitussive activity was evaluated by inhibition of irritant aerosol-induced coughing by (po) administration of 30 mg/kg in guinea pig. Type of series: functional. Summed up: as §1
For series [5], the system named is Cavia porcellus. Briefly: Antitussive activity was evaluated by inhibition of irritant citric acid aerosol-induced coughing in guinea pig upon oral administration at 30 mg/kg dose. The series is classed as functional. Summed up:
as §1

For series [6], the system named is Cavia porcellus. The series can be described thus: Inhibition of irritant electrically-induced coughing in guinea pig trachea following p.o. administration. Type of series: functional. The note with it: po. In outline: (§3)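 Guinea pigs under ketamine (10 mg/kg im) and xylazine (3 mg/kg im) anaesthesia, with an electrode wrapped around the trachea about 1.5 cm above the bifurcation and an indifferent electrode on the dorsal skin. Coughs during stimulation counted as the basal value. Groups of 6-8/dose were gavaged with compound in water or 0.5% methyl cellulose (2 mL/kg). Activity is the cough reduction versus basal. ED50 is the dose giving 50% reduction.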

For series [7], the system named is Cavia porcellus. The series can be described thus: Antitussive activity was evaluated by inhibition of irritant aerosol-induced coughing by (po) administration in guinea pig. Type of series: functional. Summed up: as §1
Series [8] concerns Cavia porcellus. The series can be described thus: Antitussive activity was evaluated by inhibition of irritant electrically-induced coughing in guinea pig trachea upon oral administration at 30 mg/kg. The series is classed as functional. Summed up: as §3
Series [9] has as its system Cavia porcellus. Briefly: Antitussive activity was evaluated by inhibition of irritant electrically-induced coughing by (po) administration in guinea pig. The series is classed as functional. In outline: as §3

Some results are limits rather than exact numbers.

The ED50 is the dose at which the effect has come halfway, by size or by number of responders. The low end stands for greater potency, the high end for weaker potency. As usually defined, the LD50 is the dose at which mortality reaches 50%. A lower LD50 goes with greater toxicity. Take `COc1ccccc1OCC1SCCN1C(C)=O` (stereo not drawn): in [1], the ED50 was determined as 46 mg/kg. The molecule also displayed an LD50 in series [2] of 552 mg/kg.

One may read the inhibition in vivo as the change of the read-out against control, counted positive when it falls. Higher therefore signals a strong effect. With `CC(=O)SCC(=O)Oc1ccccc1CCC1SCCN1C(=O)CSC(C)=O` (stereo not drawn), in series [3], the LD50 was greater than 1000 mg/kg. Moreover, the inhibition in vivo at 30 mg/kg in series [4] is less than 20%.

Regarding `COc1ccccc1OCC1SCCN1C(=O)CC(=O)N1CCN(Cc2ccccc2)CC1.Cl` (stereo not drawn), the 50% effect level in series [1] (ED50) was put at a dose of 41 mg/kg. The same molecule gave a median lethal dose (LD50) in [2] of 681 mg/kg.

`CC(=O)SCC(=O)Oc1ccccc1OCC1SCCN1C(=O)CSC(C)=O` (stereo not drawn) yielded an LD50 in [3] greater than 1000 mg/kg. This molecule showed an inhibition in vivo at 30 mg/kg in series [4] of less than 20%.

Regarding `CCOC(=O)CCC(=O)N1CCSC1COc1ccccc1OC` (stereo not drawn), the ED50 in series [1] came to 24 mg/kg. The same molecule registered an LD50 in [2] greater than 1000 mg/kg.

The molecule `COc1ccccc1OCC1SCCN1C(=O)C(C)SC(C)=O` (stereo not drawn) yielded an LD50 in [3] greater than 1000 mg/kg. The molecule also had an inhibition in vivo at 30 mg/kg in [4] of less than 20%.

For the molecule `COc1ccccc1SCC1SCCN1C(=O)CN1CCN(C)CC1` (stereo not drawn), the inhibition in vivo at 30 mg/kg in [5] is less than 20%.

In the case of `COc1ccccc1OCC1SCCN1C(=O)CC(=O)NCc1ccccn1` (stereo not drawn), the 50% effective dose (ED50) in series [1] is 26 mg/kg; in series [6], 64 mg/kg.

In series [1], `COc1ccccc1OCC1SCCN1C(=O)Cn1ccnc1` (stereo not drawn) gave an ED50 of 50 mg/kg. Moreover, in series [2], the LD50 was 966 mg/kg.

Regarding `COc1ccccc1OCC1SCCN1C(=O)CC(=O)NCc1cccnc1.O=C(O)/C=C/C(=O)O` (stereo not drawn), the ED50 in [1] turned out to be 57 mg/kg. This molecule showed an LD50 in series [2] of 677 mg/kg.

Molecule `COc1ccccc1OCC1N(C(=O)CSC(C)=O)CC[S+]1[O-]` (stereo not drawn) gave an LD50 in [3] of 620 mg/kg. The molecule also had an inhibition in vivo at 30 mg/kg in series [4] of less than 20%.

Molecule `COc1ccccc1OCC1N(C(=O)CS(C)(=O)=O)CC[S+]1[O-]` (stereo not drawn) showed an LD50 in series [2] greater than 1000 mg/kg.

`CCOC(=O)CC(=O)N1CCSC1COc1ccccc1O` (stereo not drawn) registered an ED50 in series [1] of 20 mg/kg. Further, the LD50 in series [2] is greater than 1000 mg/kg.

`CC(=O)SCC(=O)N1CCSC1COc1ccccc1C` (stereo not drawn) returned an LD50 in series [3] greater than 1000 mg/kg. Besides, the inhibition in vivo at 30 mg/kg in series [4] is less than 20%.

`CCOCCOCC(=O)N1CCSC1COc1ccccc1OC` (stereo not drawn) showed an inhibition in vivo at 30 mg/kg in series [5] of less than 20%. In [2], this molecule registered an LD50 of 916 mg/kg.

For the molecule `CCOC(=O)C(=O)N1CCSC1COc1ccccc1OC` (stereo not drawn), the inhibition in vivo at 30 mg/kg in series [5] is less than 20%. This molecule yielded an LD50 in [2] greater than 1000 mg/kg.

Turning to `COc1ccccc1OCC1SCCN1C(=O)CC(C)=O` (stereo not drawn), the ED50 in series [1] came to 30 mg/kg; in [6] it was 26 mg/kg. The same molecule displayed an LD50 in series [2] greater than 1000 mg/kg.

Molecule `CC(=O)SCC(=O)N1CCSC1COc1ccccc1O` (stereo not drawn) yielded an ED50 in series [7] of 60 mg/kg. In addition, the LD50 in [3] was greater than 1000 mg/kg.

For the molecule `COc1ccccc1OCC1SCCN1C(=O)CN1CCN(C)CC1.Cl.Cl` (stereo not drawn), the inhibition in vivo at 30 mg/kg in series [8] was less than 20%. In [2], this molecule came in with a median lethal dose (LD50) of 818 mg/kg.

As for `COc1ccccc1OCC1SCCN1C(=O)CC(=O)NCc1ccncc1.Cl` (stereo not drawn), the values for the median effective dose (ED50) in [1] and in [6] were 23 mg/kg and 13 mg/kg, respectively. The LD50 in series [2] was determined as 707 mg/kg.

In [2], `Oc1ccccc1OCC1NCCS1` (stereo not drawn) registered an LD50 greater than 1000 mg/kg.

With `COc1ccccc1OCC1SCCN1C(=O)CC(=O)N1CCN(C(c2ccccc2)c2ccccc2)CC1` (stereo not drawn), the 50% effective dose (ED50) in series [1] worked out at 66 mg/kg; in [6] it was 44 mg/kg. The median lethal dose (LD50) in series [2] was greater than 1000 mg/kg.

`O=C(O)[C@@H]1CSC(COc2ccccc2O)N1` (stereo partly drawn) gave an inhibition in vivo at 30 mg/kg in series [5] of less than 20%. Moreover, the LD50 in series [2] was greater than 1000 mg/kg.

As to `CCOC(=O)[C@@H]1CSC(COc2ccccc2OC)N1C(=O)CSC(C)=O` (stereo partly drawn), the LD50 in series [3] came out at 672 mg/kg. For the same molecule, the inhibition in vivo at 30 mg/kg in series [4] was less than 20%.

On to `CCC(=O)SCC(=O)N1CCSC1COc1ccccc1OC` (stereo not drawn), for which the inhibition in vivo at 30 mg/kg in series [4] is less than 20%.

Turning to `CC(=O)SCC(=O)N1CCSC1CCc1ccccc1O` (stereo not drawn), the ED50 in series [7] was 61 mg/kg. This molecule also gave an LD50 in series [3] greater than 1000 mg/kg.

Molecule `CCOC(=O)[C@@H]1CSC(COc2ccccc2OC)N1` (stereo partly drawn) yielded an inhibition in vivo at 30 mg/kg in [5] of less than 20%. The same molecule gave an LD50 in [2] of 757 mg/kg.

Take `COc1ccccc1OCC1SCCN1C(=O)C(C)(C)C(=O)O` (stereo not drawn): the ED50 in [1] came to 34 mg/kg; in series [6] it was 21 mg/kg. Also, the LD50 in series [2] was greater than 1000 mg/kg.

In [5], `COc1ccccc1OCC1SCCN1C(=O)CN1CCOCC1.Cl` (stereo not drawn) registered an inhibition in vivo at 30 mg/kg of less than 20%. In addition, in series [2], the LD50 was 612 mg/kg.

As to `COc1ccccc1OCC1SCCN1C(=O)CS` (stereo not drawn), in series [5], the inhibition in vivo at 30 mg/kg was less than 20%.

On to `COc1ccccc1OCC1N(C(=O)CC(=O)O)CC[S+]1[O-]` (stereo not drawn), for which it took a dose of 20 mg/kg to reach the 50% effect level in [1] (ED50). This molecule also registered an LD50 in series [2] greater than 1000 mg/kg.

In the case of `COc1ccc(OCC2SCCN2C(=O)CSC(C)=O)cc1` (stereo not drawn), in series [9], the ED50 was 19 mg/kg. The molecule also gave an LD50 in [3] greater than 1000 mg/kg.
